NSD2 HMT inh: inhibitors of human histone methyltransferase NSD2; NSD2 peptide methylation, AlphaScreen, 120 min; inhibition, % at 12.5 µM; 310,000 tested, 0.54% active; in the data active means inhibition above about 50%
SR-BI DiI-HDL act: enhances SR-BI lipid uptake from DiI-HDL; 320,000 tested, 0.096% active; AID 504775; CHO ldlA[mSR-BI] cells, DiI-HDL uptake fluorescence, 3 h; 100 = double the neutral-control signal; activation, % at 12.5 µM;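 active means mean replicate activation of at least 60% and every replicate at or above 60%; inconclusive means mean or all-replicate condition met, but not both; inactive means mean below 60% and not all replicates reaching 60%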;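 further: 0% = median plate neutral-control signal and 100% = twice that signal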
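Test system: SR-BI-overexpressing, LDLR-lacking CHO cells; Also added: labelled HDL, 10 µg/mL; Measured by: bottom-read cell fluorescence after medium removal, ex 550/em 595 nm; Timing: 3 h uptake period with compound, 37 °C; Buffer or medium: F12, 0.5% BSA, 25 mM HEPES; Doses: single compound concentration, delivered by pin transfer.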
SR-BI HDL uptake: inhibitors of mouse SR-BI mediated HDL lipid uptake; ldlA[mSR-BI] CHO cells, DiI-HDL uptake fluorescence, 3 h; inhibition, % at 12.5 µM; 320,000 tested, 0.96% active;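 active means mean replicate inhibition of at least 70% and a set share of replicates each scoring 70 or more; inconclusive means meets just one of the two criteria; inactive means fails both criteria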;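 further: 0% = median of neutral control wells and 100% = median of positive control wells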
HGIII-sPLA2 inh: Blocks human group III sPLA2 activity | inhibition, % at 12.2 µM | 370,000 tested, 0.56% active | Q9NZ20 | QFRET BODIPY PC-A2 liposome hydrolysis, fluorescence;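 active means inhibition above mean plus 3 SD of compounds lying within the high and low control bounds, cut at about 19% in these data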;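 further: 0% = median of test compound wells and 100% = no enzyme DMSO wells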
Target sequence (Q9NZ20 whole entry, looked up): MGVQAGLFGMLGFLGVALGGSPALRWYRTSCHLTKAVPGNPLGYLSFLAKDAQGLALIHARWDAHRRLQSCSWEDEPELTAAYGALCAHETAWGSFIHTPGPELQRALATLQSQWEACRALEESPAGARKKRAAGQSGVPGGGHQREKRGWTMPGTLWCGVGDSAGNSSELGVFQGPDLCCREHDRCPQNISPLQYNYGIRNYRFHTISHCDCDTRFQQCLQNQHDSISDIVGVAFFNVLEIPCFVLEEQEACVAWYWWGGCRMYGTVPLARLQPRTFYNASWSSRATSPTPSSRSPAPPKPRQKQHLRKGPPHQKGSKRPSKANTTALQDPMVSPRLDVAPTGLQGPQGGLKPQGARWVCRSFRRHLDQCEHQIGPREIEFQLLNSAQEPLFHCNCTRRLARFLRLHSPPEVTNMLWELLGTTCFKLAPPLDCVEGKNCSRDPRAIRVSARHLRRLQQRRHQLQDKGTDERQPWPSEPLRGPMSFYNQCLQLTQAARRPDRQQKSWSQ
XiGFP reactiv: X-chromosome reactivation activator; XiGFP mouse fibroblasts, % GFP-positive cells imaging, 3 d; cells co-treated with 5-aza-dC sensitizer; scaled so ellipticine positive control = 100%; 360,000 tested, 0.055% active; AID 743238; activation, % at 7.58 µM;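 active means mean normalized replicate activation at least 10% and every replicate at or above 10%; inconclusive means only one of the two criteria met; inactive means mean below 10% and not all replicates reach 10%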;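 further: 0% = median of on-plate neutral control wells and 100% = ellipticine 6 µM median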
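material = 68-5-11 XiGFP fibroblast line | medium = DMEM plus 5-aza-dC sensitizer | schedule = 3 days compound exposure | benchmarks = positive control ellipticine, 6 µM final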
ARNT TACC3 PPI: disruptors of human ARNT/TACC3 interaction | Q9Y6A5 | AlphaScreen His-ARNT PAS-B/GST-TACC3 binding, luminescence; TACC3 fragment carries E629A point mutation | inhibition, % at 9.99 µM | 390,000 tested, 0.66% active;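 active means mean inhibition of replicates at least 50% and at least half of replicates each reaching 50%; inconclusive means half or more replicates reach 50% but mean below 50%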;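 further: 0% = complete ARNT plus TACC3 wells and 100% = ARNT alone without TACC3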
hGIII sPLA2 conf: human GIII-sPLA2 inhibition, confirmation | 2,000 tested, 34% active | AID 743280 | shares compounds with HGIII-sPLA2 inh | inhibition, % at 12.2 µM | recombinant hGIII-sPLA2, BODIPY PC-A2 QFRET fluorescence;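 active means mean inhibition across triplicates above the hit cutoff set in the earlier primary screen, cut at about 19% in these data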;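 further: 0% = enzyme with DMSO and 100% = DMSO wells lacking enzyme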
BODIPY interf: optically interferes with 535nm fluorescence in sPLA2 counter-screen; shares compounds with HGIII-sPLA2 inh; BODIPY FL product fluorescence interference, QFRET; inhibition, % at 12.2 µM; 2,000 tested, 8.5% active; AID 743282;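 active means average inhibition above the solvent-only control mean plus 3 SD, cut at about 6% in these data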;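 further: 0% = DMSO with substrate plus product and 100% = DMSO with substrate alone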
* marks the source's active call; other numbers are inactive results. An excerpt weighted towards active compounds, which were near 2% of everything screened.

Cn1c2ccccc2c(=O)c2cc(C#Cc3ccccn3)ccc21 was read as SR-BI DiI-HDL act 14, SR-BI HDL uptake -14, HGIII-sPLA2 inh -2, XiGFP reactiv 0 and ARNT TACC3 PPI -2.
For Cc1ccc(C(=O)CC(C(=O)O)P(=O)(c2ccccc2)c2ccccc2)cc1 (configuration not stated) the results were NSD2 HMT inh 2, SR-BI DiI-HDL act 42, SR-BI HDL uptake -42, HGIII-sPLA2 inh -2, XiGFP reactiv 0 and ARNT TACC3 PPI 2.
`COc1ccc(C(=O)NNC(=S)NC(=O)c2ccco2)cc1` gave NSD2 HMT inh 0, SR-BI DiI-HDL act 3, SR-BI HDL uptake -3, HGIII-sPLA2 inh 20*, ARNT TACC3 PPI 25, hGIII sPLA2 conf 24* and BODIPY interf 0.
Cc1ccc(NCCC(=O)c2cccs2)cc1 was read as NSD2 HMT inh 13, SR-BI DiI-HDL act 8, SR-BI HDL uptake -8, HGIII-sPLA2 inh 4, XiGFP reactiv 0 and ARNT TACC3 PPI 11.
For CC(C)c1nccn1S(=O)(=O)c1cccc([N+](=O)[O-])c1 the results were NSD2 HMT inh 0, SR-BI DiI-HDL act 18, SR-BI HDL uptake -18, HGIII-sPLA2 inh 19*, XiGFP reactiv 0, ARNT TACC3 PPI -7, hGIII sPLA2 conf 6 and BODIPY interf -2.
For C/C=C/c1ccc([C@H]2[C@@H](CO)N3CCCCN(S(=O)(=O)c4cccc(C)c4)C[C@H]23)cc1 the results were XiGFP reactiv 0 and ARNT TACC3 PPI -4.
Screening Cc1cccc(C(=O)OCC(=O)N(C)C(c2ccccc2)c2ccccc2)c1[N+](=O)[O-] returned NSD2 HMT inh -1, SR-BI DiI-HDL act 2, SR-BI HDL uptake -2, HGIII-sPLA2 inh -7, XiGFP reactiv 0 and ARNT TACC3 PPI 7.
For CCN(CC)S(=O)(=O)c1ccc(C(=O)Oc2coc(CSc3nc(C)cc(C)n3)cc2=O)cc1 the results were NSD2 HMT inh -2, SR-BI DiI-HDL act 53, SR-BI HDL uptake -53, HGIII-sPLA2 inh 21*, XiGFP reactiv 0, ARNT TACC3 PPI 30, hGIII sPLA2 conf -29 and BODIPY interf -29.
`S=c1[nH]nc(-c2ccc(Cl)cc2)n1/N=C/C=C/c1ccco1` gave NSD2 HMT inh 20, SR-BI DiI-HDL act 6, SR-BI HDL uptake -6, HGIII-sPLA2 inh 25*, XiGFP reactiv 0, ARNT TACC3 PPI 32, hGIII sPLA2 conf 30* and BODIPY interf 3.
C[C@@H]1CN([C@@H](C)CO)C(=O)c2cc(NS(=O)(=O)c3cn(C)cn3)ccc2O[C@H]1CN(C)S(=O)(=O)c1ccc(F)cc1 was read as XiGFP reactiv 0 and ARNT TACC3 PPI 1.
For CCOC(=O)Cn1c(=O)c2c(nc3n2CCCN3Cc2ccccc2)n(C)c1=O the results were NSD2 HMT inh -5, SR-BI DiI-HDL act -2, SR-BI HDL uptake 2, HGIII-sPLA2 inh 2, XiGFP reactiv 0 and ARNT TACC3 PPI 0.
`CC(C)(C)NC(=S)NNC(=O)c1ccccc1Cl` gave NSD2 HMT inh 1, SR-BI DiI-HDL act 54, SR-BI HDL uptake -54, HGIII-sPLA2 inh 22*, XiGFP reactiv 0, ARNT TACC3 PPI -2, hGIII sPLA2 conf 23* and BODIPY interf -5.
CN(C)c1ccc(/C=N\Nc2nc(-c3ccccc3)cc(=O)[nH]2)cc1 was read as NSD2 HMT inh -1, SR-BI DiI-HDL act -26, SR-BI HDL uptake 26, HGIII-sPLA2 inh 20*, XiGFP reactiv 0, ARNT TACC3 PPI -24, hGIII sPLA2 conf 7 and BODIPY interf 2.
Screening Cc1cc(N(C)C)ccc1N=Nc1ccc(N)cc1 returned NSD2 HMT inh 33, HGIII-sPLA2 inh 26*, XiGFP reactiv 0, ARNT TACC3 PPI 8, hGIII sPLA2 conf 38* and BODIPY interf 18*.
Screening CCOC(=O)C1=CC[C@@H](c2ccccc2)[C@@]12CC/C(=C\c1ccccc1)C2=O returned ARNT TACC3 PPI 14.
`C/C(CC(C)(C)C1CCCCC1)=N\NC(N)=S` gave NSD2 HMT inh -2, SR-BI DiI-HDL act -66, SR-BI HDL uptake 66, HGIII-sPLA2 inh 20*, ARNT TACC3 PPI 10, hGIII sPLA2 conf 19* and BODIPY interf -3.
`O=C(NNC(=S)Nc1ccc(Cl)cc1)c1ccccc1OC(F)F` gave NSD2 HMT inh 1, SR-BI DiI-HDL act -22, SR-BI HDL uptake 22, HGIII-sPLA2 inh 24*, XiGFP reactiv 0, ARNT TACC3 PPI 30, hGIII sPLA2 conf 28* and BODIPY interf 8.5*.
Screening C/C(=N\Nc1ncc(Cl)cc1Cl)c1ccc2c(c1)OCO2 returned NSD2 HMT inh -3, SR-BI DiI-HDL act 6, SR-BI HDL uptake -6, HGIII-sPLA2 inh 20*, XiGFP reactiv 0, ARNT TACC3 PPI -2, hGIII sPLA2 conf 4 and BODIPY interf -5.
CC1(C)CC2C1CCC1(O)CC2(C)CCC1N(O)c1ccc(C(=O)NCCO)cn1 (configuration not stated) was read as SR-BI DiI-HDL act -18, SR-BI HDL uptake 18, HGIII-sPLA2 inh 21*, XiGFP reactiv 0, ARNT TACC3 PPI -11, hGIII sPLA2 conf 24* and BODIPY interf -7.
COc1ccc(-n2nnnc2SCC(=O)c2cccc(OC)c2)cc1 was read as NSD2 HMT inh -2, HGIII-sPLA2 inh -86 and ARNT TACC3 PPI -2.
COCCN1CCN(C(=O)c2ccc3nc(Cc4ccccc4F)oc3c2)CC1 was read as NSD2 HMT inh -7, SR-BI DiI-HDL act 26, SR-BI HDL uptake -26, HGIII-sPLA2 inh -2, XiGFP reactiv 0 and ARNT TACC3 PPI 2.
Cc1coc2c1c(C)cc1oc(=O)c(CC(=O)NCCC(=O)O)c(C)c12 was read as NSD2 HMT inh -2, HGIII-sPLA2 inh 4, XiGFP reactiv 0 and ARNT TACC3 PPI -18.
`Cc1cc(C)nc(Nc2nc(C(N)Cc3ccc(C(F)(F)F)cc3)cs2)n1` (configuration not stated) gave NSD2 HMT inh 0, HGIII-sPLA2 inh 3 and XiGFP reactiv 0.
CC(C)(CO)Cc1cc(C(C)(C)C)c(O)c(C(C)(C)C)c1 was read as SR-BI DiI-HDL act -20, SR-BI HDL uptake 20, HGIII-sPLA2 inh 20*, XiGFP reactiv 1, ARNT TACC3 PPI -1, hGIII sPLA2 conf -2 and BODIPY interf -9.
`O=C(C[C@H]1C=C[C@@H](NC(=O)c2cccc(F)c2)[C@H](CO)O1)NCc1ccc(Oc2ccccc2)cc1` gave XiGFP reactiv 0 and ARNT TACC3 PPI -43.
